Assay outcomes from PubChem BioAssay.
SENP1 FRET inh: blocks the human SENP1 SUMO protease catalytic domain; Q9P0U3; inhibition, % at 10 µM; 0.21% of 360,000 active; recombinant SENP1 catalytic domain, CyPet-SUMO1-YPet FRET cleavage;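 active means inhibition at least 30% at 10 µM, raw YFP signal under a set limit, fluorescence ratio 0.5 to 1.5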;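 further: 0% = enzyme with DMSO and 100% = no enzyme wells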
Target sequence (Q9P0U3 419-644 limits assumed): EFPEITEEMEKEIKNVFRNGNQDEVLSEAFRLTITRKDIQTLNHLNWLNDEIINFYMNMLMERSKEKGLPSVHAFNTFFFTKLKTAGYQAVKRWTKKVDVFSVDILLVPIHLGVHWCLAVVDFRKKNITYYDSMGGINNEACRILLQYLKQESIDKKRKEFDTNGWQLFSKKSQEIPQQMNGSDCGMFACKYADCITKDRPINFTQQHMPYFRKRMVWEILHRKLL
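Controls: no-enzyme wells low, DMSO-plus-enzyme wells high control. Test system: human recombinant His6-tagged SENP1 catalytic domain enzyme. Reagent: SFCypet-SUMO1-SFYpet FRET protein substrate, 25 nM final. Doses: one dose per compound, 10 µM, 0.5% DMSO. Detection: FRET, CFP and YFP emission. Timing: 50 min reaction at room temperature.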
HSP90 refold inh: blocks HSP90-mediated luciferase refolding in reticulocyte lysate. inhibition, % at 5.6 µM. 0.91% of 290,000 active. Rabbit reticulocyte lysate, luciferase refolding luminescence, 3 h;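 active means inhibition above the screen-wide mean plus 3 SD, computed separately per campaign, cut at about 16% in these data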;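 further: 0% = DMSO wells and 100% = 60 µM geldanamycin wells; inhibitors lower the luminescence because luciferase stays unfolded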
SENP8 block-1: SENP8 protease inhibition. purified SENP8, Z-RLRGG-aminoluciferin cleavage, luminescence. AID 2540. Q96LD8. inhibition, % at 10 µM. 1.2% of 330,000 active; in the data active means inhibition above about 50%
Target sequence (Q96LD8 whole entry, looked up): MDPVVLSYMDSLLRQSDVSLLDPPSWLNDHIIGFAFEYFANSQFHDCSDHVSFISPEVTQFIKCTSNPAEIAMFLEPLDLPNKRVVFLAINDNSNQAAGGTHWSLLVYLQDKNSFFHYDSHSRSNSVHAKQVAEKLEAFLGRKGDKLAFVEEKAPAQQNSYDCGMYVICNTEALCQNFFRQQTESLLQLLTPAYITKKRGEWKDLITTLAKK
SENP6 block: inhibitors of human SENP6 protease; Q9GZR1; Recombinant SENP6 catalytic domain, aminoluciferin luminescence; inhibition, % at 10 µM; 1.8% of 330,000 active;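 active means inhibition above about 50% at the single tested dose, limit read from the data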;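 further: plate controls were DMSO wells with enzyme for no effect and DMSO wells lacking enzyme for full effect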
SENP7 block: SENP7 protease inhibition. 1.5% of 330,000 active. Q9BQF6. recombinant SENP7, Z-RLRGG-aminoluciferin luminescence, 40 min. inhibition, % at 5 µM. AID 434973;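 active means inhibition above about 50% at the single test dose, limit read from the data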;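 further: plate controls were DMSO with enzyme for no effect and no enzyme buffer wells for full effect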
SENP8 block-2: blocks human SENP8 cleavage of Nedd8 substrate; Q96LD8; recombinant SENP8, Nedd8 substrate fluorescence; inhibition, % at 20 µM; 0.64% of 360,000 active; in the data active means inhibition mostly above about 40%, no sharp cut-off; inactive means mostly below about 27%
SENP8 confirm: human SENP8 inhibition, confirmed | shares compounds with SENP7 block | Recombinant SENP8, Z-RLRGG-aminoluciferin luminescence, 60 min | inhibition, % at 12.5 µM | 40% of 6,200 active | AID 488912;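 active means mean inhibition across replicates above about 50%, limit read from the data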
SENP6 confirm: confirmation of human SENP6 protease inhibitors; recombinant SENP6, Z-RLRGG-aminoluciferin luminescence; 58% of 6,200 active; inhibition, % at 12.5 µM; AID 488915; shares compounds with SENP7 block
SENP7 confirm: confirmation of human SENP7 protease inhibitors. shares compounds with SENP7 block. inhibition, % at 12.5 µM. recombinant SENP7, Z-RLRGG-aminoluciferin luminescence, 40 min. 69% of 6,200 active
Casp3 SENP sel: caspase-3 inhibition (SENP selectivity assay). shares compounds with SENP7 block. purified caspase-3, Z-DEVD-aminoluciferin luminescence, 60 min. inhibition, % at 12.5 µM. 60% of 6,200 active;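 active means mean inhibition above about 50%, limit read from the data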;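 further: plate controls were enzyme with DMSO for no effect and wells without caspase-3 for full effect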
Luc interf: counter-screen for SENP inhibitors: luminescence interference. AID 488919. Pre-incubated SENP8/Z-RLRGG-aminoluciferin, luciferase luminescence interference. inhibition, % at 12.5 µM. shares compounds with SENP7 block. 39% of 6,200 active;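 active means mean inhibition above about 50% when retested at one dose, limit read from the data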;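 further: plate controls were DMSO wells with completed reaction for no effect and substrate without enzyme for full effect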
The depositor's hits bear a star; . = not tested or not shown. Sampled rows, rich in hits. Any-hit rate of the full collection: about 2.9%.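 How the source made its calls, unless noted: active means mean inhibition above about 50% in the one-dose retest (limit read from the data); inactive means the rest.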

SMILES	SENP1 FRET inh	HSP90 refold inh	SENP8 block-1	SENP6 block	SENP7 block	SENP8 block-2	SENP8 confirm	SENP6 confirm	SENP7 confirm	Casp3 SENP sel	Luc interf
Fc1ccccc1NC(=S)Nc1cccc2cnccc12	-18	4	87*	92*	78*	-250	15	41	26	7	16
C(=N\Nc1nc(-c2ccccc2)cs1)/c1cccs1	0	4	31	64*	2	-68	63*	65*	88*	33	0
O=C1C(C=Nc2ccccc2)=C(O)c2ccccc21	-1	17*	92*	98*	99*	32	87*	88*	100*	94*	61*
CC(C(=O)Nc1ccc2[nH]c(=O)[nH]c2c1)N1CCN(Cc2ccc3c(c2)OCO3)CC1 (stereo not drawn)	-2	.	-5	-26	-7	-1	.	.	.	.	.
CCOc1ccc(-c2nc(-c3cccnc3)no2)cc1	4	2	85*	72*	95*	32	5	73*	91*	74*	33
O=C(NCc1ccco1)c1cc([N+](=O)[O-])ccc1N1CCOCC1	2	-1	-1	95*	-12	18	-6	-5	-5	-5	-5
C/C(=N\NC(=O)c1ccc2ccccc2c1)c1cccs1	2	8	70*	84*	83*	-4	54*	53*	93*	84*	10
N#Cc1ccccc1OCC(=O)NNC(=O)CCC1CCCC1	2	.	3	2	7	0	.	.	.	.	.
O=C(c1ccco1)c1coc2c1cc(O)c1ccccc12	1	-1	-5	60*	20	21	-14	7	-1	1	-3
CN(C)c1ccc(N=Nc2ccccc2C(=O)OCC(=O)NC2CCCC2)cc1	3	1	0	7	5	26	.	.	.	.	.
CC(C)C[C@@H](CN1CCC[C@H]1CN1C(=O)C(=O)NC[C@@H]1Cc1ccc(O)cc1)N1C[C@H](Cc2ccc(O)cc2)N(CCc2ccccc2)C(=O)C1=O	1	.	.	.	.	15	.	.	.	.	.
Cc1cccc(C)c1NC(=O)CN(C)C(=O)c1ccc(OCc2ccccc2)cc1	4	.	.	.	.	6	.	.	.	.	.
COCCNC(=O)c1c(N)n(-c2ccccc2)c2nc3ccccc3nc12	-22	4	39	62*	0	-258	10	16	8	2	3
COC(C(=O)N1CCC(CCC(=O)Nc2ccccc2)CC1)c1ccccc1 (stereo not drawn)	4	-2	-8	15	-4	-1	.	.	.	.	.
O=C(Nc1nc2c(Cl)cccc2s1)c1ccc(Br)o1	-13	7	-2	-2	2	-155	.	.	.	.	.
Nc1ccc(-n2c(N)c(C(=O)NCc3ccc4c(c3)OCO4)c3nc4ccccc4nc32)cc1	-63	2	2	8	2	-406	.	.	.	.	.
NC(=O)c1ccccc1NC(=O)Nc1ccc(F)c(Cl)c1	3	0	92*	92*	96*	-416	64*	88*	99*	90*	91*
COc1ccccc1C(C#N)N1N=C(C)CC1(C)C (stereo not drawn)	0	-1	4	-3	-2	1	.	.	.	.	.
O=S(=O)(Nc1nc(-c2sccc2Cl)cs1)c1cc(Cl)ccc1Cl	4	1	10	74*	3	37	9	15	5	6	11
O=C(N/N=C/c1ccccc1)c1cccc2ccccc12	1	.	-1	-11	3	12	.	.	.	.	.
Cc1nnc(SCC(=O)Nc2ccc([N+](=O)[O-])cc2)n1CC1CCCO1 (stereo not drawn)	0	-3	1	10	-8	10	.	.	.	.	.
